Data taken from ChEMBL document CHEMBL4382272, “A Curcumin Degradation Product, 7-Norcyclopentadione, Formed by Aryl Migration and Loss of a Carbon from the Heptadienedione Chain” (J Nat Prod, 2018).

Tests used:
[1] = Drug metabolism in PMA-stimulated mouse RAW264.7 cells assessed as auto-oxidation by measuring 4''-O-methyl-7-norcyclopentadione formation at 10 uM after 30 mins by LC-MS analysis; format: ADME, cell-based; settings: raw264.7, 0.5 h
In short: (§1)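 RAW264.7 cells grown in DMEM with 10% FBS, seeded at 400 000 cells/well and attached overnight. They got PMA (stimulated lines) or EtOH vehicle for 5 min, then the test compound at 10 μM for 30 min. Supernatants were extracted on HLB cartridges, eluted with MeOH, dried under N2 and redissolved in MeCN/H2O 1:1. Analysis was negative-ion ESI LC-MS/MS in SRM mode.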

[2] = Drug level treated with demethoxy curcumin assessed as horseradish peroxidase-mediated oxidation at 50 uM after 1 hr in presence of H2O2 by LC-MS analysis; format: ADME; settings: armoracia rusticana
In short: (§2)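 HRP/H2O2 oxidation in 1 mL of 20 mM NH4OAc, pH 8, with 50 μM curcuminoid and 2.5 × 10−6 U horseradish peroxidase. H2O2 (40 μM) started the reaction, which ran 1 h at 37 °C. An aliquot was injected directly for negative-ion LC-MS.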

[3] = Drug level treated with deuterated-demethoxy curcumin assessed as horseradish peroxidase-mediated oxidation at 50 uM after 1 hr in presence of H2O2 by LC-MS analysis; format: ADME; settings: armoracia rusticana; in short: as §2
[4] = Drug level treated with curcumin at 50 uM by LC-MS analysis; format: physicochemical
[5] = Drug level in pH 7.4 buffer containing 50% H218O treated with curcumin at 50 uM by LC-MS analysis; format: physicochemical; settings: pH 7.4, 50 µM
In short: (§3)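 Oxygen-18 labelling in 200 μL of 20 mM NH4HCO3, pH 7.4, made with a 1:1 mix of H2O and H218O (97%). Curcumin was added at 50 μM and incubated 1 h at 37 °C. Aliquots went to negative-ion LC-MS without extraction.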

[6] = Drug metabolism in pH 7.4 buffer treated with curcumin at 50 uM by LC-MS analysis
[7] = Drug level in mouse RAW264.7 cells treated with curcumin at 10 uM after 30 mins by LC-MS analysis; format: ADME, cell-based; settings: raw264.7, 0.5 h; in short: as §1
[8] = Drug level in PMA-stimulated mouse RAW264.7 cells treated with curcumin at 10 uM after 30 mins by LC-MS analysis; format: ADME, cell-based; settings: raw264.7, 0.5 h; in short: as §1
[9] = Drug metabolism assessed as horseradish peroxidase-mediated oxidation by measuring demethoxy-7-Norcyclopentadione formation at 50 uM after 1 hr in presence of H2O2 by LC-MS analysis; format: ADME; settings: armoracia rusticana; in short: as §2
[10] = Drug metabolism assessed as horseradish peroxidase-mediated oxidation by measuring deuterated-demethoxy-7-Norcyclopentadione formation at 50 uM after 1 hr in presence of H2O2 by LC-MS analysis; format: ADME; settings: armoracia rusticana; in short: as §2
[11] = Drug level in mouse RAW264.7 cells treated with 4'-O-methylcurcumin at 10 uM after 30 mins by LC-MS analysis; format: ADME, cell-based; settings: raw264.7, 0.5 h; in short: as §1
[12] = Drug level in PMA-stimulated mouse RAW264.7 cells treated with 4'-O-methylcurcumin at 10 uM after 30 mins by LC-MS analysis; format: ADME, cell-based; settings: raw264.7, 0.5 h; in short: as §1
[13] = Drug metabolism assessed as auto-oxidation by measuring 7-Norcyclopentadione formation at 50 uM by LC-MS analysis
[14] = Drug metabolism in pH 7.4 buffer containing 50% H218O assessed as auto-oxidation by measuring 7-Norcyclopentadione formation at 50 uM by LC-MS analysis; in short: as §3
[15] = Drug metabolism in pH 7.4 buffer assessed as auto-oxidation by measuring 7-Norcyclopentadione formation at 50 uM by LC-MS analysis
[16] = Drug metabolism in PMA-stimulated mouse RAW264.7 cells assessed as auto-oxidation by measuring 7-Norcyclopentadione formation at 10 uM after 30 mins by LC-MS analysis; format: ADME, cell-based; settings: raw264.7, 0.5 h; in short: as §1
[17] = Drug metabolism assessed as horseradish peroxidase-mediated oxidation by measuring bisdemethoxy-7-Norcyclopentadione formation at 50 uM after 1 hr in presence of H2O2 by LC-MS analysis; format: ADME; settings: armoracia rusticana; in short: as §2

For `COc1cc(/C=C/C(=O)/C=C(O)/C=C/c2ccc(OC)c(OC)c2)ccc1O`, the Drug metabolism [1] was “Metabolite_Detected”.
In the case of `COc1cc(C2C(O)=CC(=O)C2C(O)c2ccc(O)cc2)ccc1O` (configuration not stated), the Drug metabolism [2] is reported as “Metabolite_Detected”.
In the case of `[2H]c1c([2H])c(C(O)C2C(=O)C=C(O)C2c2ccc(O)c(OC)c2)c([2H])c([2H])c1O` (configuration not stated), the Drug metabolism [3] is reported as “Metabolite_Detected”.
For `COc1cc(C(O)C2C(=O)C=C(O)C2c2ccc(O)c(OC)c2)ccc1O` (configuration not stated), the Drug metabolism [4] was “Metabolite_Detected”, the Drug metabolism [5] was “Metabolite_Detected” and the Drug metabolism [6] was “Metabolite detected”. For the same compound, the Drug metabolism [7] was “Metabolite_Detected” and the Drug metabolism [8] was “Metabolite_Detected”.
With `COc1cc(/C=C/C(=O)CC(=O)/C=C/c2ccc(O)cc2)ccc1O` the Drug metabolism [9] was “Metabolite_Detected”.
With `[2H]c1c([2H])c(/C=C/C(=O)CC(=O)/C=C/c2ccc(O)c(OC)c2)c([2H])c([2H])c1O` the Drug metabolism [10] was “Metabolite_Detected”.
For `COc1cc(C2C(O)=CC(=O)C2C(O)c2ccc(OC)c(OC)c2)ccc1O` (configuration not stated), the Drug metabolism [11] was “Metabolite_Detected” and the Drug metabolism [12] was “Metabolite_Detected”.
In the case of `COc1cc(/C=C/C(=O)CC(=O)/C=C/c2ccc(O)c(OC)c2)ccc1O` [CURCUMIN], the Drug metabolism [13] is reported as “Metabolite detected”, the Drug metabolism [14] is reported as “Metabolite detected” and the Drug metabolism [15] is reported as “Metabolite detected”. For the same compound, the Drug metabolism [16] was “Metabolite_Detected”.
With `O=C(/C=C/c1ccc(O)cc1)CC(=O)/C=C/c1ccc(O)cc1` [BISDEMETHOXYCURCUMIN] the Drug metabolism [17] was “Metabolite_Notdetected”.
